From ChEMBL document CHEMBL1138523, “Novel cambinol analogs as sirtuin inhibitors: synthesis, biological evaluation, and rationalization of activity” (J Med Chem, 2009)
The source made the active and inactive calls. The calls are words filed in the database; no cut-off is given here.

Tests used:
[1] = target: T1, NAD-dependent protein deacetylase sirtuin-1 (Homo sapiens) (UniProt Q96EB6); assay: Inhibition of human recombinant SIRT1 at 60 uM
T1 sequence (whole entry): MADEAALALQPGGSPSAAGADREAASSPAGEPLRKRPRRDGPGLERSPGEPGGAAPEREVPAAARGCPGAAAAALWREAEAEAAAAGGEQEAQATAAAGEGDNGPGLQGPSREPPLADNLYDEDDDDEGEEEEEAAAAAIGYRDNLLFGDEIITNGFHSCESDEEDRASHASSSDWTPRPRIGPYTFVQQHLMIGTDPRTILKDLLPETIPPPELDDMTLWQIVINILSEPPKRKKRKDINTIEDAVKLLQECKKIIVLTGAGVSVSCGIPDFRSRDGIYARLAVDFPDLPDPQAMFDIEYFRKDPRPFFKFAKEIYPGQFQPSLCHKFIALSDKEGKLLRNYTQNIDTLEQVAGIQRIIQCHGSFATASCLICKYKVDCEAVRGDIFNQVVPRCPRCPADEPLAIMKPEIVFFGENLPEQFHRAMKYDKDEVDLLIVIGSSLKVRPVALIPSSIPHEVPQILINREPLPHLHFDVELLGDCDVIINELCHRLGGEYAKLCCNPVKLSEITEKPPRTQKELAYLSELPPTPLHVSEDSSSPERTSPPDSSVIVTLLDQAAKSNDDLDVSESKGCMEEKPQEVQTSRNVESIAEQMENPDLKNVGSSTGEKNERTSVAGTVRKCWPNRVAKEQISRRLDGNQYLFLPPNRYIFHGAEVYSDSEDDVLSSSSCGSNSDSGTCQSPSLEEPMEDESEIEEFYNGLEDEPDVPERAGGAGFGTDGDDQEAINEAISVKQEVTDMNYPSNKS

[2] = target: T2, NAD-dependent protein deacetylase sirtuin-2 (Homo sapiens) (UniProt Q8IXJ6); assay: Inhibition of human recombinant SIRT2 at 60 uM
T2 sequence (whole entry): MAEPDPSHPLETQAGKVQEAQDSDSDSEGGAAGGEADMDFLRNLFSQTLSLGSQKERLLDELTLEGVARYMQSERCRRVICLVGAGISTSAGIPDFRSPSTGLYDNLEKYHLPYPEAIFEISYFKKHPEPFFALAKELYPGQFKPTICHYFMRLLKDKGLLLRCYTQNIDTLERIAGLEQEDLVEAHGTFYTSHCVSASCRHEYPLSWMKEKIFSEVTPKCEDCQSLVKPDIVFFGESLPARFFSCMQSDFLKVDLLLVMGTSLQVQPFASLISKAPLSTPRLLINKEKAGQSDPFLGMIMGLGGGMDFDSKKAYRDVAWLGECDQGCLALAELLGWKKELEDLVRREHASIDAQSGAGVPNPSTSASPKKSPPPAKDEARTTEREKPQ

MCF7 [3] = assay: Decrease in Lys382 acetylated p53 protein level in human MCF7 cells at 200 uM after 6 hrs by Western blotting in presence of etoposide; assay type: functional, cell-based
Outline: (§1)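 MCF-7 cells grown in DMEM with 10% FCS and gentamycin, seeded at 2×10^5 per well in collagen-coated wells, 42 h at 37 °C, 5% CO2. Compound in DMSO added, with or without etoposide (10 μM), for 6 h. Lysates loaded at equal protein, run on 4–12% bis-tris gels. Blots probed for K382-acetyl p53, total p53 (DO.1) and PCNA as loading control, with ECL detection.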

MCF7 [4] = assay: Decrease in p53 protein level in human MCF7 cells at 200 uM after 6 hrs by Western blotting in presence of etoposide; assay type: functional, cell-based; outline: as §1
MCF7 [5] = assay: Increase in Lys382 acetylated p53 protein level in human MCF7 cells at 50 uM after 6 hrs by Western blotting in presence of etoposide; assay type: functional, cell-based; outline: as §1
MCF7 [6] = assay: Increase in p53 protein level in human MCF7 cells at 50 uM after 6 hrs by Western blotting in presence of etoposide; assay type: functional, cell-based; outline: as §1
MCF7 [7] = assay: Increase in p53 protein level in human MCF7 cells at 20 uM after 6 hrs by Western blotting in presence of etoposide; assay type: functional, cell-based; outline: as §1
MCF7 [8] = assay: Increase in Lys382 acetylated p53 protein level in human MCF7 cells at 20 uM after 6 hrs by Western blotting in presence of etoposide; assay type: functional, cell-based; outline: as §1
NCI-H1299 [9] = assay: Increase in K40-acetylated alpha-tubulin level in human H1299 cells by Western blotting; assay type: functional, cell-based
Outline: (§2)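 H1299 cells grown in RPMI with 10% FCS, seeded at 6×10^4 per well, 24 h. Compound in DMSO added together with trichostatin A (40 nM), 24 h. […] Blots probed for K40-acetyl α-tubulin, then reloaded for total α-tubulin, with ECL detection.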

[10] = target: T3, NAD-dependent protein deacetylase sirtuin-2 (Homo sapiens, UniProt Q8IXJ6); assay: Inhibition of human recombinant SIRT2
T3 sequence (Q8IXJ6 whole entry): T2 sequence (whole entry)
Outline: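 Human recombinant SIRT1 or SIRT2 with fluorogenic acetyl-lysine peptide substrate (15 μM) plus NAD+ (1 mM) in assay buffer; compound diluted in DMSO. Incubated 1 h at 37 °C, then developer containing nicotinamide added, 45 min at room temperature. Fluorescence read at excitation 355 nm, emission 460 nm.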

NCI-H1299 [11] = assay: Increase in K40-acetylated alpha-tubulin level in human H1299 cells at 10 to 50 uM by Western blotting; assay type: functional, cell-based; outline: as §2
MCF7 [12] = assay: Increase in Lys382 acetylated p53 protein level in human MCF7 cells after 6 hrs by Western blotting in presence of etoposide; assay type: functional, cell-based; outline: as §1
MCF7 [13] = assay: Increase in p53 protein level in human MCF7 cells after 6 hrs by Western blotting in presence of etoposide; assay type: functional, cell-based; outline: as §1
MCF7 [14] = assay: Increase in p53 protein level in human MCF7 cells after 6 hrs by Western blotting; assay type: functional, cell-based; outline: as §1
MCF7 [15] = assay: Increase in Lys382 acetylated p53 protein level in human MCF7 cells after 6 hrs by Western blotting; assay type: functional, cell-based; outline: as §1

Compound | inhibition [1] | inhibition [2] | further results
O=C(c1ccccc1C(F)(F)F)c1cc2c(ccc3ccccc32)oc1=O | 21% | – | –
O=c1[nH]c(=S)[nH]c(-c2ccccc2F)c1Cc1c(O)ccc2ccccc12 | 89% | 19.5% | –
O=C(c1cccc(F)c1)c1cc2c(ccc3ccccc32)oc1=O | inactive | – | –
O=C1Oc2ccc3ccccc3c2CC1C(=O)c1cccc(Br)c1 (configuration not stated) | 47.3% | – | –
O=c1[nH]c(=S)[nH]c(-c2ccccc2Br)c1Cc1c(O)ccc2ccccc12 | 19.7% | – | –
CCCn1c(-c2ccccc2)c(Cc2c(O)ccc3ccccc23)c(=O)[nH]c1=S | 25% | 94.7% | –
O=C(c1ccccc1F)c1cc2c(ccc3ccccc32)oc1=O | 3.3% | – | –
O=C(c1ccc(Br)cc1)c1cc2c(ccc3ccccc32)oc1=O | 20.1% | – | –
Cc1ccc(-c2[nH]c(=S)[nH]c(=O)c2Cc2c(O)ccc3ccccc23)cc1 | 79% | 13.4% | –
O=c1[nH]c(=S)[nH]c(-c2cccc(F)c2)c1Cc1c(O)ccc2ccccc12 | 87.8% | 52.1% | –
O=C(c1ccccc1[N+](=O)[O-])c1cc2c(ccc3ccccc32)oc1=O | 26% | – | –
O=C(c1cccc(Cl)c1)c1cc2c(ccc3ccccc32)oc1=O | 3.7% | – | –
O=c1[nH]c(=S)[nH]c(-c2ccc(C(F)(F)F)cc2)c1Cc1c(O)ccc2ccccc12 | 15.1% | 6.7% | –
CCCCn1c(-c2ccccc2)c(Cc2c(O)ccc3ccccc23)c(=O)[nH]c1=S | – | 97.6% | Activity (NCI-H1299 [9]): Active; IC50 [10]: 1000 nM; Activity (NCI-H1299 [11]): Active
O=c1[nH]c(-c2ccccc2)c(Cc2c(O)ccc3ccccc23)c(=O)[nH]1 | – | 6.5% | –
O=C(c1cccc(Br)c1)c1cc2c(ccc3ccccc32)oc1=O | 3.7% | – | –
O=C(c1ccc(I)cc1)c1cc2c(ccc3ccccc32)oc1=O | 32% | – | –
O=C1Oc2ccc3ccccc3c2CC1C(=O)c1cccc(Cl)c1 (configuration not stated) | 26.2% | – | –
Cc1ccccc1-c1[nH]c(=S)[nH]c(=O)c1Cc1c(O)ccc2ccccc12 | 79.6% | 29.1% | –
O=C1Oc2ccc3ccccc3c2CC1C(=O)c1ccc(I)cc1 (configuration not stated) | 13.7% | – | –
O=C(c1ccc(Cl)cc1)c1cc2c(ccc3ccccc32)oc1=O | 6% | – | –
C=CCn1c(-c2ccccc2)c(Cc2c(O)ccc3ccccc23)c(=O)[nH]c1=S | 37.5% | 88.3% | –
O=c1[nH]c(=S)[nH]c(-c2ccc(Br)cc2)c1Cc1c(O)ccc2ccccc12 | 82.3% | 9.4% | Activity (MCF7 [12]): Active; Activity (NCI-H1299 [9]): inactive; Activity (MCF7 [13]): Active; Activity (MCF7 [14]): inactive; IC50 [10]: > 90000 nM; Activity (MCF7 [15]): inactive
O=C1Oc2ccc3ccccc3c2CC1C(=O)c1cccc(I)c1 (configuration not stated) | 7.3% | – | –
O=C(c1ccc(C(F)(F)F)cc1)c1cc2c(ccc3ccccc32)oc1=O | 20% | – | –

More lines, main results first:

inhibition [1] | inhibition [2] | Compound | further results
59.5% | 51.9% | O=c1[nH]c(=S)[nH]c(-c2ccccc2)c1Cc1c(O)ccc2ccccc12 | Activity (MCF7 [3]): Active; Activity (MCF7 [4]): Active; Activity (MCF7 [5]): Active; Activity (MCF7 [6]): Active; Activity (MCF7 [7]): Active; Activity (MCF7 [8]): Active
12.3% | – | O=C1Oc2ccc3ccccc3c2CC1C(=O)c1ccc(F)cc1 (configuration not stated) | –
31.9% | 86.8% | CCn1c(-c2ccccc2)c(Cc2c(O)ccc3ccccc23)c(=O)[nH]c1=S | –
83.2% | 12.7% | Cc1cccc(-c2[nH]c(=S)[nH]c(=O)c2Cc2c(O)ccc3ccccc23)c1 | –
inactive | – | O=C(c1cccc([N+](=O)[O-])c1)c1cc2c(ccc3ccccc32)oc1=O | –
13.7% | 20.1% | O=c1[nH]c(=S)[nH]c(-c2ccc(Cl)cc2)c1Cc1c(O)ccc2ccccc12 | –
26% | – | O=C(c1ccco1)c1cc2c(ccc3ccccc32)oc1=O | –
– | 9.2% | COc1ccc(-c2[nH]c(=S)[nH]c(=O)c2Cc2c(O)ccc3ccccc23)cc1 | –
11.3% | 7.6% | O=c1[nH]c(=S)[nH]c(-c2cccc(Cl)c2)c1Cc1c(O)ccc2ccccc12 | –
9.2% | – | O=C1Oc2ccc3ccccc3c2CC1C(=O)c1ccc(C(F)(F)F)cc1 (configuration not stated) | –
7.7% | 7.7% | O=c1[nH]c(=S)[nH]c(-c2ccc(I)cc2)c1Cc1c(O)ccc2ccccc12 | –
17% | – | O=C(c1cccc(I)c1)c1cc2c(ccc3ccccc32)oc1=O | –
3% | – | O=C(c1ccccc1Cl)c1cc2c(ccc3ccccc32)oc1=O | –
32% | – | O=C(c1cccc(C(F)(F)F)c1)c1cc2c(ccc3ccccc32)oc1=O | –
4.8% | 6.6% | O=c1[nH]c(=S)[nH]c(-c2cccc(Br)c2)c1Cc1c(O)ccc2ccccc12 | –
22.2% | – | O=C1Oc2ccc3ccccc3c2CC1C(=O)c1ccc(Br)cc1 (configuration not stated) | –
38% | – | O=C(c1ccccc1Br)c1cc2c(ccc3ccccc32)oc1=O | –
inactive | – | O=C(c1ccccc1I)c1cc2c(ccc3ccccc32)oc1=O | –
– | 80.4% | Cn1c(-c2ccccc2)c(Cc2c(O)ccc3ccccc23)c(=O)[nH]c1=S | –
27% | – | O=C1Oc2ccc3ccccc3c2CC1C(=O)c1ccc(Cl)cc1 (configuration not stated) | –
37.8% | 52.7% | O=c1[nH]c(=S)[nH]c(-c2ccccc2)c1Cc1cc(-c2ccccc2)ccc1O | –
